H9c2 TAG inh – inhibitors of triacylglycerol accumulation. H9c2 cells, Nile Red lipid (TAG) fluorescence; cells loaded with 200 µM oleic acid. inhibition, % at 12.5 µM. 230,000 tested, 0.66% active. AID 651582;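 active means pattern-corrected inhibition of lipid staining of at least 50% with the nuclear-stain viability signal not falling by more than 50%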
Tn6 DDE FP – disrupts Tn6 cyclic peptide binding to fibrin D-Dimer-E complex. 370,000 tested, 0.21% active. Fibrin DD(E) TRITC-Tn6 fluorescence polarization displacement. P02675. inhibition, % at 8.3 µM;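 active means inhibition above a per-campaign cutoff: mean of compounds within control limits plus 3 SD, cut at about 15% in these data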
DAGLB inhibitor – diacylglycerol lipase beta (human) inhibition; Q8NCG7; HEK293T DAGLB membrane lysate, EnzChek fluorogenic substrate; inhibition, % at 5.17 µM; 340,000 tested, 0.059% active; AID 504411; in the data active means inhibition above about 34%
Target sequence (Q8NCG7 whole entry, looked up): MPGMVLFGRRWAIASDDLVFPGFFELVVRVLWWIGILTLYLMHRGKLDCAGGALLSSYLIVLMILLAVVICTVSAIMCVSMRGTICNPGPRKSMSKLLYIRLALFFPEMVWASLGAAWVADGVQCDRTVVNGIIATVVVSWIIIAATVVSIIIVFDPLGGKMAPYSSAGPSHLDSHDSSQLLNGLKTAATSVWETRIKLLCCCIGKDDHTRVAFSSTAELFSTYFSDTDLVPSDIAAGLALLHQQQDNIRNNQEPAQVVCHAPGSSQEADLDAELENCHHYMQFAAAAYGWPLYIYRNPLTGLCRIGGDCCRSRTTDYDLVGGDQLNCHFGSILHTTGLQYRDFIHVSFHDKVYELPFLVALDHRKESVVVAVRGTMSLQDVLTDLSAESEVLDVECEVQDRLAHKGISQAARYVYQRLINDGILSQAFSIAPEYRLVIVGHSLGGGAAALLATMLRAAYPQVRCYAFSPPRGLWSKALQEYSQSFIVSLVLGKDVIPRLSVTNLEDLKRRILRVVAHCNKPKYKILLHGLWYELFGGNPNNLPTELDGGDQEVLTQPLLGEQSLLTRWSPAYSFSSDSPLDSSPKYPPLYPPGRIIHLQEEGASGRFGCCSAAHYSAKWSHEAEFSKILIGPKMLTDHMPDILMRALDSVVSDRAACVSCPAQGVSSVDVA
MT1-MMP act inh – inhibitors of human MT1-MMP activation; P50281; HT1080 RFP-PRO-GFP cells, GFP/RFP ratio fluorescence, overnight; percent of plate control window, DMSO zero; GFP/RFP ratio change, % at 20 µM; 360,000 tested, 0.061% active;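 active means GFP/RFP ratio change of at least 30% with cell ATP level not reduced by more than half and red fluorescence within 50% of control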
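Assay system: HT1080 RFP-PRO-GFP cells | Dosing: 20 µM single dose, 1% DMSO | Incubation: Cells overnight before dosing, compound overnight, 37 °C, 5% CO2 | Evaluation: GFP/RFP fluorescence ratio | Control set: DMSO-only wells and HT1080 RFP-L50D-GFP cell wells as references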
Cardio protect – modulators protecting cardiomyocytes from myocardial damage | AID 588492 | 360,000 tested, 0.63% active | H9c2 cardiomyocytes, H2O2 injury protection, ATPLite, 2 h | protection from H2O2 cell death, % at 20 µM;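 active means compounds giving at least 50% protection of heart cells from peroxide-induced death in the single-dose screen, raw or plate-pattern-corrected value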
Tn7 DDE FP – inhibitors of Tn7 peptide binding to human fibrin DD(E); P02675; FP displacement of FITC-Tn7 peptide from fibrin DD(E); 0% = median of compound wells per plate; inhibition, % at 8.3 µM; 370,000 tested, 0.13% active;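 active means inhibition above the mean of compounds falling within the control limits plus 3 SD of them, cut at about 14% in these data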
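Assay system: human fibrin DD(E) protein / Input: 2 µM fibrin DD(E) / Benchmarks: high control of 10 µM Aha-Tn7 peptide / Measured by: fluorescence polarization of the labelled Tn7 tracer / Medium: Tris buffer with calcium and detergent, pH 7.8 / Timing: 10 min compound pre-incubation, 3 h probe incubation at room temperature / Repeats: one replicate per compound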
Each line names hits and unclear results; the compound was inactive in the other large screens. Only some compounds are listed: those with a hit (about 1.4% of all), similar ones and a draw of the others.

Cc1ccccc1C(C(=O)NCc1ccccc1)N(Cc1ccco1)C(=O)c1ccccn1 (centres undefined)	Cardio protect 51
COC(=O)c1cc(-c2ccc(OC)c(OC)c2)c(=O)n2c1CCC2	none (no result: H9c2 TAG inh, DAGLB inhibitor, MT1-MMP act inh, Cardio protect)
CC(=O)Nc1ccc(C(=O)Nc2nc(-c3ccccn3)cs2)cc1	Cardio protect 70.3
COc1cc(-c2cc(C(=O)N3CCN(c4ccccn4)CC3)c3ccccc3n2)cc(OC)c1OC	Cardio protect 64.6
O=C(OC1CC2CC1[C@H]1CCCCN1C2=O)N1CCCCC1 (some centres undefined)	none (no result: H9c2 TAG inh, DAGLB inhibitor, Cardio protect)
COc1ccc2c(c1)N=CN1CCc3c([nH]c4ccccc34)C3=NCC[C@@]321	none (no result: H9c2 TAG inh, DAGLB inhibitor, MT1-MMP act inh, Cardio protect)
O=C(COc1ccc([N+](=O)[O-])cc1)Nc1nc(-c2ccccn2)cs1	Cardio protect 71.3
COc1cc(-c2cc(C(=O)Nc3ccc(S(=O)(=O)NCc4ccco4)cc3)c3ccccc3n2)cc(OC)c1OC	Cardio protect 61.2 (no result: H9c2 TAG inh)
O=C1N(Cc2ccccc2)c2ccccc2C12CCCc1oc(CCc3ccccc3)nc12 (centres undefined)	none (no result: H9c2 TAG inh, DAGLB inhibitor, MT1-MMP act inh, Cardio protect)
CCc1nnc(NC(=O)CCC(=O)N2CCN(C3c4ccccc4-c4ccccc43)CC2)s1	Cardio protect 61.2 (no result: H9c2 TAG inh)
COc1cccc(Nc2nc(C(N)Cc3ccc(F)cc3)cs2)n1 (centres undefined)	none (no result: DAGLB inhibitor)
Cc1c(NC(=O)CN2CCN(c3ccccc3)CC2)c(=O)n(-c2ccccc2)n1C	none (no result: H9c2 TAG inh)
COc1ccc2nc(C)cc(N/N=C/c3ccccc3)c2c1	H9c2 TAG inh 66 (no result: Tn6 DDE FP, Tn7 DDE FP)
Cc1cccc(-n2[nH]c(C)c(C=Nc3ccc4[nH]c(=O)[nH]c4c3)c2=O)c1	Cardio protect 56 (no result: H9c2 TAG inh)
NC(=O)c1nsc(C(=O)N(c2ccccc2)C(C(=O)NCc2ccc(F)cc2)c2ccc(O)cc2)c1N (centres undefined)	Cardio protect 50 (no result: H9c2 TAG inh)
Cc1ccc(/C=N/Nc2cn[nH]c(=O)n2)o1	none
COc1ccc(-c2ccc3c(c2)S(=O)(=O)c2cccc(C(=O)N4CCN(c5ccccn5)CC4)c2C3=O)cc1OC	Cardio protect 87.9
Cc1ccc(-c2cc3nc(-c4ccco4)cc(N4CCN(Cc5ccoc5)CC4)n3n2)cc1	none (no result: H9c2 TAG inh, DAGLB inhibitor, MT1-MMP act inh, Cardio protect)
COC(CNC(=O)c1ccc2c3c(onc13)-c1ccccc1C2=O)OC	MT1-MMP act inh 34
CCOc1ccc2ncc(S(=O)(=O)c3ccccc3)c(N3CCN(c4ccccc4)CC3)c2c1	none
O=C(CSc1ccc(-c2ccccn2)nn1)N1CCCc2ccccc21	Cardio protect 52
COC(=O)c1cnn(-c2ccc(Cl)cc2)c1/C=N/NC(=S)Nc1ccccc1	none (no result: H9c2 TAG inh, DAGLB inhibitor, MT1-MMP act inh, Cardio protect)
O=C(COc1ccccc1Cl)NCc1ccccc1	none
O=C(Nc1nc(-c2ccccn2)cs1)c1ccc2c(c1)OCCO2	none
O=C(Nc1ccncc1)c1cc(C2CCCCN2C(=O)CCCc2ccccc2)on1 (centres undefined)	none (no result: DAGLB inhibitor)
O=C(CCc1nc2ccccc2c(=O)[nH]1)NCC(=O)Nc1ccc(F)c(F)c1	Cardio protect 59
Cc1nc(NC(=O)c2cc3c(C)nn(-c4ccccc4)c3s2)sc1C(=O)Nc1ccccc1	Cardio protect 64
COC(=O)[C@]12C[C@H](CC(=O)NCc3cccc(C(F)(F)F)c3)C(=O)N(Cc3ccco3)C1=C[C@H](C(C)(C)C)O[C@@H]2C	none (no result: H9c2 TAG inh, DAGLB inhibitor, MT1-MMP act inh, Cardio protect)
COc1cc2c(C#CCCCO)c(-c3ccsc3)oc(=O)c2cc1OC	Cardio protect 68.5
CCN(CC)c1ccc(NC(=O)c2cc3c(C)nn(-c4ccccc4)c3s2)cc1	none (no result: H9c2 TAG inh, DAGLB inhibitor, MT1-MMP act inh, Cardio protect)
CCN(CC)S(=O)(=O)c1ccc(N2CCOCC2)c(NC(=O)c2cc(-c3ccccn3)nc3ccccc23)c1	Cardio protect 52.2
O=C(Nc1cccc(-c2csc(Nc3ccc(Cl)cc3)n2)c1)c1ccccc1	none
Cc1cc(C)cc(NC(=O)CSc2ccc(-c3ccccn3)nn2)c1	Cardio protect 67
COC(=O)C1=C(C)N(Cc2cccc(C(F)(F)F)c2)C(=NCc2ccc3c(c2)OCO3)NC1c1cccc(F)c1 (centres undefined)	none (no result: H9c2 TAG inh, DAGLB inhibitor, MT1-MMP act inh, Cardio protect)
Cc1ccc(C2CCC3(CCC(=O)N3CCOC(=O)Nc3cccc(C#N)c3)CC2)cc1 (centres undefined)	none (no result: H9c2 TAG inh, DAGLB inhibitor, MT1-MMP act inh, Cardio protect)
O=C(Nc1nc(-c2ccccn2)cs1)c1ccccc1-n1cnnn1	H9c2 TAG inh 50.7, Cardio protect 62.8
O=C(COc1cccc(F)c1)Nc1nc(-c2ccccn2)cs1	Cardio protect 58.7
CCc1cc(C(=O)Nc2nc(-c3ccccn3)cs2)sc1C	Cardio protect 72.3
Cc1ccccc1-n1ccnc1SCC(=O)NC1CCCC1	none (no result: H9c2 TAG inh)
COc1ccc(Br)cc1/C(C)=N/NC1=NCCN1	none
O=C(c1ccccn1)N1CCN(S(=O)(=O)c2ccc3ccccc3c2)CC1	none
Cc1ccc(-c2nnc3ccc(SCC(=O)N4CCCc5ccccc54)nn23)cc1	Cardio protect 105
Cc1ccc(NC(=O)c2cc3ccccc3oc2=O)cc1S(=O)(=O)N(C)C	none (no result: H9c2 TAG inh, Tn6 DDE FP, DAGLB inhibitor, Tn7 DDE FP)
COc1ccccc1CCn1cnc(-c2ccc(F)cc2)c1C(C)C	none (no result: H9c2 TAG inh, DAGLB inhibitor, MT1-MMP act inh, Cardio protect)
CCn1c(CSc2nnc3ccccn23)nc2cc(C(=O)O)ccc21	Tn6 DDE FP 20.0, MT1-MMP act inh 41.8
O=C1[C@H]2[C@@H](c3ccccc3)N[C@]3(CCCN(Cc4ccc(C(F)(F)F)cc4)C3=O)[C@H]2C(=O)N1Cc1ccccc1	none
COc1ccc(/C=N/Nc2cc(C)nc3ccc(OC)cc23)c(OC)c1	none (no result: H9c2 TAG inh)
Cc1cc(C)c2nc(NNC(=O)c3cc(-c4cccs4)nc4ccccc34)sc2c1	Cardio protect 56.2
COCCn1c(SCCCC(=O)c2ccc(Br)cc2)nnc1-c1ccncc1	none
O=C(Nc1cccc2[nH]ncc12)NS(=O)(=O)c1ccccc1	Tn6 DDE FP 59.6 (no result: H9c2 TAG inh)
OC(c1ccccc1)(c1nc(/C=C/c2ccc(C(F)(F)F)cc2)cs1)C(F)(F)F (centres undefined)	none (no result: DAGLB inhibitor)
COc1cc(-c2ccc3c(=O)c4ccccc4n(C)c3c2)cc(OC)c1OC	Cardio protect 88.5
COc1ccccc1NC(=O)c1cc(-c2cc(OC)c(OC)c(OC)c2)nc2ccccc12	Cardio protect 66.4 (no result: H9c2 TAG inh)
COc1ccccc1NC(=S)N1CCC(c2nc3cc(C)c(C)cc3[nH]2)CC1	none (no result: H9c2 TAG inh)
COc1cc(-c2cc(C(=O)NCc3ccco3)c3ccccc3n2)cc(OC)c1OC	Cardio protect 58.6 (no result: H9c2 TAG inh)
